Rows were chosen to be rich in hits. Some 4.5% of all compounds tested hit in one or more screens of this group.
CHO parental Ca = signal in parental CHO cells, OX1R antagonist counter-screen; parental CHO-K1, ATP-induced calcium, Fluo-8 fluorescence; inhibition, % at 5.6 µM; actives 0.63% (n = 330,000);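 active = inhibition above that plate's mean sample inhibition plus 3 SD, cut at about 26% in these data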
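Material: parental CHO cells / Compound: single nominal dose of 5.6 µM per compound / Signal: Fluo-8 fluorescence / Replicates: singlicate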
GPR7 antag = blocks human GPR7 receptor signaling | inhibition, % at 4.4 µM | GPR7-expressing cells, fluorescence antagonist assay | actives 1.1% (n = 290,000) | AID 1861 | P48145; in the data active = inhibition above about 16%, passing the limit was not always enough;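 note: cells stimulated with the agonist NPW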
Target sequence (P48145 whole entry, looked up): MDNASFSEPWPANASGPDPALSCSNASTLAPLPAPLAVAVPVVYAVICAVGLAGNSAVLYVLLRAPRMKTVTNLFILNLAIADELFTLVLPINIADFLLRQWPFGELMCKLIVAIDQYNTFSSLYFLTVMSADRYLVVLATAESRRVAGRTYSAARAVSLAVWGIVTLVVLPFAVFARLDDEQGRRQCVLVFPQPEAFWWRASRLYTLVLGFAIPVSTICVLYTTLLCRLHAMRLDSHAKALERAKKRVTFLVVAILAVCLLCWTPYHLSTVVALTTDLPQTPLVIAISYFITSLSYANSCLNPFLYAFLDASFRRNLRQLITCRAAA
OX1R antag-1 = OX1R (human) antagonism | inhibition, % at 6.6 µM | actives 1.8% (n = 330,000) | O43613 | OX1R-expressing cells, FRET antagonist read-out; in the data active = inhibition mostly above about 38%, no sharp cut-off; inactive = mostly below about 40%
TAAR1 agonist = human TAAR1 agonism; CHO RD-HGA16 TAAR1, Fluo-8 calcium fluorescence; vehicle wells 0%, saturating PEA agonist 100%; activation, % at 3 µM; actives 0.99% (n = 360,000); AID 624467;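 active = activation above the mean activation of all test compounds in the run plus 3 SD, cut at about 38% in these data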
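test system = CHO RD-HGA16 cells carrying human TAAR1 plus Gα16 | schedule = 17-24 h seeding, 75 min 37 °C dye, 30 min RT | compound dosing = 3 µM single concentration | control set = DMSO and PEA EC100 | replicates = n 1 | signal = Fluo-8 fluorescence, 5 s baseline then 140 s kinetic read | measure = percent activation vs PEA EC100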
OX1R antag-2 = antagonists of human orexin 1 receptor | O43613 | CHO/OX1R cells, Fluo-8 calcium fluorescence, orexin A | inhibition, % at 5 µM | actives 0.43% (n = 330,000) | AID 434989;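 active = inhibition above its plate's threshold, mean inhibition of all tested compounds on the plate plus 3 SD, cut at about 37% in these data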
TAAR1 antagonist = antagonists of human TAAR1; Q96RJ0; CHO RD-HGA16 TAAR1, Fluo-8 calcium fluorescence, antagonist; inhibition, % at 3 µM; actives 1.5% (n = 360,000); AID 624466;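 active = inhibition above a per-plate cutoff, the mean inhibition of test compounds on that plate plus 3 SD, cut at about 49% in these data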
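Test system – hTAAR1-expressing CHO RD-HGA16 cells, Gα16-coupled · Reagent – β-PEA at EC80 concentration, post-compound challenge · Compound dosing – 3 µM, single point · Timing – 140 s kinetic read after compound, 140 s after agonist · Detection – Fluo-8 intracellular calcium dye fluorescence, real-time kinetic reads · Control set – DMSO and EC80 PEA controls · Repeats – n of 1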
Large screens that a line does not name were inactive.

COc1ccc(-n2nnnc2C(CCc2ccccc2)N2CCC3(CC2)C(=O)NCN3c2ccccc2)cc1 (configuration not stated)	none (no result: CHO parental Ca, GPR7 antag, OX1R antag-1, OX1R antag-2)
O=c1c2ccccc2nc(-c2ccccc2)n1-c1ccccc1	none
CCN(CC)c1ccc(/C=N/c2sc3c(c2C#N)C2CCN3CC2)c(O)c1	none (no result: TAAR1 agonist, TAAR1 antagonist)
COc1ccc(CCC(=O)N2CCC3(CC2)OCCO3)cc1	none
CC(C)(C)n1nnnc1C(CCc1ccccc1)N1CCC(n2c(=O)[nH]c3ccccc32)CC1 (configuration not stated)	none (no result: CHO parental Ca, GPR7 antag, OX1R antag-1, OX1R antag-2)
COc1ccc(CCN)cc1S(N)(=O)=O	none (no result: CHO parental Ca, GPR7 antag, OX1R antag-1, OX1R antag-2)
O=[N+]([O-])c1ccc(O)c([N+](=O)[O-])c1	OX1R antag-1 68.9 (no result: GPR7 antag)
O=C(NCCN1CCC2(CC1)C(=O)NCN2c1ccccc1)c1ccccc1F	none (no result: CHO parental Ca, GPR7 antag, OX1R antag-1, OX1R antag-2)
N#Cc1ccc2nc(-c3ccc(CN4CCC(n5c(=O)[nH]c6ccccc65)CC4)cc3)c(-c3ccccc3)nc2c1	TAAR1 antagonist 61.3 (no result: CHO parental Ca, GPR7 antag, OX1R antag-1, OX1R antag-2)
CNCC(O)c1cc(OCc2ccccc2)c(OCc2ccccc2)cc1F (configuration not stated)	TAAR1 agonist 45.3 (no result: GPR7 antag)
O=P1(NCCCl)OCCC(OO)N1CCCl (configuration not stated)	none (no result: CHO parental Ca, GPR7 antag, OX1R antag-1, OX1R antag-2)
COc1ccccc1/C=C1/C(=N/O)C2CCN1CC2	none
O=C(N/N=C\C1C(=O)NC(=S)N(c2ccccc2)C1=O)c1ccc(O)cc1 (configuration not stated)	OX1R antag-1 46.2
CC/C(=N\N1CCCCCC1)c1c(O)n(-c2ccc(C)cc2)c(=O)[nH]c1=O	none
O=[N+]([O-])c1ccc(Cl)c([N+](=O)[O-])c1	OX1R antag-1 47.7 (no result: GPR7 antag)
CCN(CC)S(=O)(=O)c1cc(NC(=O)C(C)N2CC=C(c3ccccc3)CC2)ccc1C (configuration not stated)	CHO parental Ca 43.1
CC1(C)CN=C(NCc2ccccc2Cl)S1	none
O=C(N/N=C/c1c(O)n(-c2ccccc2)c(=S)[nH]c1=O)c1ccccc1	none
O=c1c2ccccc2[se]n1-c1ccccc1	CHO parental Ca 47.2, TAAR1 agonist 41.3
C[C@H]1CC2C3CC=C4C[C@@H](O)CC[C@]4(C)C3CC[C@]2(C)[C@H]1O (some centres not stated)	none (no result: GPR7 antag)
O=C(NC(=O)c1c(F)cccc1F)Nc1cc(Cl)c(F)c(Cl)c1F	GPR7 antag active
N#Cc1ccc(NC(=O)CN2CCCCCC2)cc1Cl	none
O=C(C1CCCN(S(=O)(=O)c2cccc3nsnc23)C1)N1CCC2(CC1)OCCO2 (configuration not stated)	OX1R antag-1 41.0
Cc1cccc2nc(-c3ccccc3)c(-c3ccc(CN4CCC(n5c(=O)[nH]c6ccccc65)CC4)cc3)nc12	none (no result: CHO parental Ca, GPR7 antag, OX1R antag-1, OX1R antag-2)
COc1ccc(-n2nnnc2C(CCSC)N2CCC3(CC2)C(=O)NCN3c2ccccc2)cc1 (configuration not stated)	TAAR1 antagonist 50.7 (no result: CHO parental Ca, GPR7 antag, OX1R antag-1, OX1R antag-2)
CCN1C(=O)C(=Cc2ccc(N3CCOCC3)o2)C(=O)N(CC)C1=S	TAAR1 agonist 40.0
CN1C(=O)C(C2c3ccccc3C(=O)N2Cc2ccc([N+](=O)[O-])cc2)C(=O)N(C)C1=O (configuration not stated)	none
c1ccc(CCNCc2cccs2)cc1	TAAR1 agonist 38.9 (no result: CHO parental Ca, OX1R antag-1, OX1R antag-2)
CC(C)c1cccc(C(C)C)c1OCCn1ccnc1	none
CC(C)C[C@H]1COc2cc(N3CCN(C)CC3)ccc2S(=O)(=O)N1	none (no result: CHO parental Ca, GPR7 antag, OX1R antag-1, OX1R antag-2)
CNc1cc(Cl)c2nonc2c1[N+](=O)[O-]	GPR7 antag 51.1 (no result: CHO parental Ca, OX1R antag-1, OX1R antag-2)
CN1C(=O)C(c2ccc([N+](=O)[O-])cc2[N+](=O)[O-])C(=O)N(C)C1=O	OX1R antag-1 43.9
COC(=O)C1=C(c2ccc(OCc3ccccc3)cc2)C[C@@H]2CC[C@H]1N2C(=O)NCc1cccc(OC)c1	none (no result: GPR7 antag)
O=c1[nH]c2ccccc2n1C1CCN(C(c2nnnn2Cc2ccccc2)C2CC2)CC1 (configuration not stated)	TAAR1 antagonist 63.1 (no result: CHO parental Ca, GPR7 antag, OX1R antag-1, OX1R antag-2)
CN1CC[C@@]2(C)c3cc(O)ccc3N(C)C2O1 (some centres not stated)	OX1R antag-1 59.6 (no result: GPR7 antag, TAAR1 agonist, TAAR1 antagonist)
C[C@@H]1CN([C@@H](C)CO)C(=O)CCCn2nncc2CO[C@@H]1CN(C)C(=O)Oc1ccccc1	none (no result: CHO parental Ca, GPR7 antag, OX1R antag-1, OX1R antag-2)
NC1=Nc2ccccc2Oc2ccccc21	TAAR1 agonist 39.6

Screens as filed in PubChem BioAssay.
